Tests used:
[1] = biological target: T1, 5-hydroxytryptamine receptor 1A (Homo sapiens, UniProt P08908); assay: Displacement of [3H]-8-OH-DPAT from recombinant human 5HT1A receptor expressed in CHO cell membranes measured after 60 mins by microbeta scintillation counting analysis
T1 sequence (P08908 whole entry): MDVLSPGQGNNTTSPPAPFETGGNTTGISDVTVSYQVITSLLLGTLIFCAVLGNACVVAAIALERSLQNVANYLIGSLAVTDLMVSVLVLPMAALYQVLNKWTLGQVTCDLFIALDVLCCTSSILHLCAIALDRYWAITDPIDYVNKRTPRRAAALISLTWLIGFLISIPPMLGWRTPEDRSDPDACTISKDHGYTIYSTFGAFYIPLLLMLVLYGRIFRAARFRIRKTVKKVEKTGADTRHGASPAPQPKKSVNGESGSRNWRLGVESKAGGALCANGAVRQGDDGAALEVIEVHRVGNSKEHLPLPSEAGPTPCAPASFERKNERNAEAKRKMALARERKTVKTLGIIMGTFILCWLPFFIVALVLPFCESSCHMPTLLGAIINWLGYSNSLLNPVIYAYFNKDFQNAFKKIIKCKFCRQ

[2] = biological target: Sodium-dependent serotonin transporter (Rattus norvegicus, UniProt P31652); assay: Displacement of [3H]-citalopram from SERT in rat cortex tissue measured after 60 mins by microbeta scintillation counting analysis
Chain of Sodium-dependent serotonin transporter (P31652 whole entry): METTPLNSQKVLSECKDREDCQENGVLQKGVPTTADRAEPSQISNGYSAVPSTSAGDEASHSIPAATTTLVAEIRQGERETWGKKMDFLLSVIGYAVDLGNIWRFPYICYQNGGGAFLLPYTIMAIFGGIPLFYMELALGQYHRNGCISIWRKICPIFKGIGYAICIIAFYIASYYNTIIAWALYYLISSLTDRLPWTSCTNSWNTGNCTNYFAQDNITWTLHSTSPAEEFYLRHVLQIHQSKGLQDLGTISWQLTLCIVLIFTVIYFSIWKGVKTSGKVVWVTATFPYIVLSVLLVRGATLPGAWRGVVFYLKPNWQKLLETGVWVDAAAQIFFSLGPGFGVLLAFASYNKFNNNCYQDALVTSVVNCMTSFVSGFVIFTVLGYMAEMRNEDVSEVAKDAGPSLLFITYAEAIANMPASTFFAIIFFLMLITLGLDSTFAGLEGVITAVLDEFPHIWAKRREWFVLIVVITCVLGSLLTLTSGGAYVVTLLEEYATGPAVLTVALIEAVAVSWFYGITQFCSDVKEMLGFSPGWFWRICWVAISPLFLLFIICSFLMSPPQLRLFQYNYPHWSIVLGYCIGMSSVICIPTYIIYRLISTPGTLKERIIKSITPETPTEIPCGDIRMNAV
Method in brief: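 Rat cortex tissue suspension with 1.0 nM [3H]-citalopram in 50 mM Tris pH 7.7, 150 mM NaCl, 5 mM KCl. Incubated 60 min at 24 °C, in duplicate. GF/B filtration, scintillation counting. One-site fit, Ki via Cheng–Prusoff with in-house Kd.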

Mus musculus [3] = assay: Induction of hypothermia in CD-1 mouse assessed as change in body temperature at 5 mg/kg, ip measured after 30 mins by thermometric method; format: functional, organism-based
Method in brief: (§1)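 Male CD-1 mice (23–40 g), 6–8 per dose, given compound ip in 10% aqueous DMSO (10 mL/kg). Rectal temperature was read by thermometer 30, 60, 90 and 120 min after dosing. Results are expressed as change from basal temperature at experiment start. Analysis by Dunnett's test.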

[4] = biological target: 5-hydroxytryptamine receptor 6 (Homo sapiens, UniProt P50406); assay: Displacement of [3H]-LSD from recombinant human 5HT6 receptor expressed in HEK293 cells measured after 1 hr by microbeta scintillation counting analysis; format: cell-based
Chain of 5-hydroxytryptamine receptor 6 (P50406 whole entry): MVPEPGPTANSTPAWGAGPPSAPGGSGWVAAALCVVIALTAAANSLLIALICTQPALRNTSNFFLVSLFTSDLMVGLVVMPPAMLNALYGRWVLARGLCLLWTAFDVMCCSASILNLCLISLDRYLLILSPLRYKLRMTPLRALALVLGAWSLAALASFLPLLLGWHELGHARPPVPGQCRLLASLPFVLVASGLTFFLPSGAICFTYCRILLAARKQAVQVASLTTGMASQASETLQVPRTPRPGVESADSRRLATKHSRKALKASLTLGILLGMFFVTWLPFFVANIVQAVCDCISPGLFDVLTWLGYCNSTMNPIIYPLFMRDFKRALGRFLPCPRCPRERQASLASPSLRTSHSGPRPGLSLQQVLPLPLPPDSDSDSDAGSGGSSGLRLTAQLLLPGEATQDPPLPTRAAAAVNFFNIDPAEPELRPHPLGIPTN

[5] = biological target: 5-hydroxytryptamine receptor 2A (Homo sapiens, UniProt P28223); assay: Displacement of [3H]-ketanserin from recombinant human 5HT2A receptor expressed in HEK293 cells measured after 1.5 hrs by microbeta scintillation counting analysis; format: cell-based
Chain of 5-hydroxytryptamine receptor 2A (P28223 whole entry): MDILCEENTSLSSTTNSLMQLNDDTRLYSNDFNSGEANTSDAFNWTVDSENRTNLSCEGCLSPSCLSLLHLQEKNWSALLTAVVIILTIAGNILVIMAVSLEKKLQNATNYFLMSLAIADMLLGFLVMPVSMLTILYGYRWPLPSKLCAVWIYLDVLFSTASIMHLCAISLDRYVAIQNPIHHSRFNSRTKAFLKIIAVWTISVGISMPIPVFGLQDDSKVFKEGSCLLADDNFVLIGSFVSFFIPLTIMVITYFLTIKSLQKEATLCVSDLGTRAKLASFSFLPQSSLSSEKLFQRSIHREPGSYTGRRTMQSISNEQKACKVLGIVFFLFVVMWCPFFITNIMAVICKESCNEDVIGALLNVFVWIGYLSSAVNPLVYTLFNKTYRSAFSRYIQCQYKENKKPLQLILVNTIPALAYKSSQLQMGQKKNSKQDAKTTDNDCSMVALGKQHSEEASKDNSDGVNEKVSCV

Mus musculus [6] = assay: Induction of hypothermia in CD-1 mouse assessed as change in body temperature at 20 mg/kg, ip measured after 30 mins by thermometric method; format: functional, organism-based; method in brief: as §1
Mus musculus [7] = assay: Induction of hypothermia in CD-1 mouse assessed as change in body temperature at 5 mg/kg, ip measured after 120 mins by thermometric method; format: functional, organism-based; method in brief: as §1
Mus musculus [8] = assay: Inhibition of 8-OH-DPAT-induced hypothermia in CD-1 mouse assessed change in body temperature at 20 mg/kg, ip measured after 60 mins by thermometric method (reference value: -2.4 +/- 0.3 deg C); format: functional, organism-based
Mus musculus [9] = assay: Induction of hypothermia in CD-1 mouse assessed as change in body temperature at 20 mg/kg, ip measured after 90 mins by thermometric method; format: functional, organism-based; method in brief: as §1
[10] = biological target: 5-hydroxytryptamine receptor 7 (Homo sapiens, UniProt P34969); assay: Displacement of [3H]-5-CT from recombinant human 5HT7 receptor expressed in HEK293 cells measured after 1 hr by microbeta scintillation counting analysis; format: cell-based
Chain of 5-hydroxytryptamine receptor 7 (P34969 whole entry): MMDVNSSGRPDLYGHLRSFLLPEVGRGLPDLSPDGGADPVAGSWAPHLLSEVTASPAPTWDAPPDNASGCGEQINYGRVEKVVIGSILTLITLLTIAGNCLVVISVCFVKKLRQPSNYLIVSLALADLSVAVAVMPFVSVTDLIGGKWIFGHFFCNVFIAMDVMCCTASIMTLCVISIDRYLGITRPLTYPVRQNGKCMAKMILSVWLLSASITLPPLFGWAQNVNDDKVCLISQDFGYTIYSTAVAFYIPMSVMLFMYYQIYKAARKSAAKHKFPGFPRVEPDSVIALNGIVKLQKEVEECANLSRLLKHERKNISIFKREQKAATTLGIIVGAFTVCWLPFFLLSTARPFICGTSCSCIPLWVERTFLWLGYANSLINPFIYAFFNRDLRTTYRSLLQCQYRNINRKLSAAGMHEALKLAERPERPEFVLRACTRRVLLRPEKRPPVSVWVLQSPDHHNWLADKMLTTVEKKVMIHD

Mus musculus [11] = assay: Induction of hypothermia in CD-1 mouse assessed as change in body temperature at 20 mg/kg, ip measured after 120 mins by thermometric method; format: functional, organism-based; method in brief: as §1
Mus musculus [12] = assay: Induction of hypothermia in CD-1 mouse assessed as change in body temperature at 5 mg/kg, ip measured after 90 mins by thermometric method; format: functional, organism-based; method in brief: as §1
Mus musculus [13] = assay: Inhibition of 8-OH-DPAT-induced hypothermia in CD-1 mouse assessed change in body temperature at 20 mg/kg, ip measured after 30 mins by thermometric method (reference value: -2.4 +/- 0.2 deg C); format: functional, organism-based
Mus musculus [14] = assay: Inhibition of 8-OH-DPAT-induced hypothermia in CD-1 mouse assessed change in body temperature at 20 mg/kg, ip measured after 15 mins by thermometric method (reference value: -1.9 +/- 0.2 deg C); format: functional, organism-based
D(2) dopamine receptor = D(2) dopamine receptor (Homo sapiens, UniProt P14416); assay: Displacement of [3H]-raclopride from recombinant human D2 receptor expressed in HEK293 cells measured after 1 hr by microbeta scintillation counting analysis; format: cell-based
Chain of D(2) dopamine receptor (P14416 whole entry): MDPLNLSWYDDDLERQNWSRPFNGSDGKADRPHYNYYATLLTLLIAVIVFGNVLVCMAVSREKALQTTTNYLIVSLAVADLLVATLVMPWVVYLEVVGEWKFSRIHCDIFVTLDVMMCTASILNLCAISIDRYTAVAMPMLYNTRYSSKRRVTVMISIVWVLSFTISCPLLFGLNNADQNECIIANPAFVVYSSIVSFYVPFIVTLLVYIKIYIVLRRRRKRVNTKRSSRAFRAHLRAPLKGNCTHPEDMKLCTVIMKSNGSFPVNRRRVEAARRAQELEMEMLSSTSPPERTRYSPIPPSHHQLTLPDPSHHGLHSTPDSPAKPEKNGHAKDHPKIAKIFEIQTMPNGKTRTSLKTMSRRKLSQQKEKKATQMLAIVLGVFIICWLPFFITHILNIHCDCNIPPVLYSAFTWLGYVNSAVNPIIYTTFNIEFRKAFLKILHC

Mus musculus [15] = assay: Induction of hypothermia in CD-1 mouse assessed as change in body temperature at 20 mg/kg, ip measured after 60 mins by thermometric method; format: functional, organism-based; method in brief: as §1
Mus musculus [16] = assay: Induction of hypothermia in CD-1 mouse assessed as change in body temperature at 5 mg/kg, ip measured after 60 mins by thermometric method; format: functional, organism-based; method in brief: as §1
[17] = Half life in human liver microsomes at 1 uM by LC-MS analysis; format: ADME, Microsome
Method in brief: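 Compound at 1 μM incubated at 37 °C with 1 mg/mL pooled human liver microsomes and 100 μM NADPH in 0.1 M potassium phosphate pH 7.4, after 5-min preincubation. Samples taken at 0, 5, 10, 15, 30 min and quenched in ice-cold acetonitrile with buspirone internal standard. No-NADPH controls were run. Parent measured by LC-ESI(+)-MS of [M+H+]; half-life reported.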

Mus musculus [18] = assay: Inhibition of 8-OH-DPAT-induced hypothermia in CD-1 mouse assessed change in body temperature at 20 mg/kg, ip measured after 45 mins by thermometric method (reference value: -2.6 +/- 0.2 deg C); format: functional, organism-based
Mus musculus [19] = assay: Induction of hypothermia in CD-1 mouse assessed as change in body temperature at 20 mg/kg, ip measured after 30 mins in presence of WAY100635 by thermometric method; format: functional, organism-based
Mus musculus [20] = assay: Induction of hypothermia in CD-1 mouse assessed as change in body temperature at 20 mg/kg, ip measured after 60 mins in presence of WAY100635 by thermometric method; format: functional, organism-based

| Structure (SMILES) | Ki [1] [nM] | Ki [2] [nM] | other results |
| --- | --- | --- | --- |
| O=c1c(-c2ccc(F)cc2)c2ccccn2c(=O)n1CCCCN1CCCC(c2c[nH]c3ccc(F)cc23)C1 (configuration not stated) | 147 | 30 |  |
| O=c1c(-c2ccccc2Cl)c2ccccn2c(=O)n1CCCCN1CCCC(c2c[nH]c3ccc(F)cc23)C1 (configuration not stated) | 378 | 255 |  |
| COc1ccc2[nH]cc(C3CCCN(CCCCn4c(=O)c(-c5ccccc5Cl)c5ccccn5c4=O)C3)c2c1 (configuration not stated) | 176 | 459 |  |
| O=c1c(-c2ccc(F)cc2)c2ccccn2c(=O)n1CCCCN1CCCC(c2c[nH]c3ccccc23)C1 (configuration not stated) | 46 | 46 | deltaT (Mus musculus [3]): 0.4 °C; Ki [4]: 697 nM; Ki [5]: 435 nM; deltaT (Mus musculus [6]): -0.2 °C; deltaT (Mus musculus [7]): 0.2 °C; deltaT (Mus musculus [8]): -1.3 °C; deltaT (Mus musculus [9]): 0.2 °C; Ki [10]: 1440 nM; deltaT (Mus musculus [11]): 0.1 °C; deltaT (Mus musculus [12]): 0.3 °C; deltaT (Mus musculus [13]): -1.2 °C; deltaT (Mus musculus [14]): -1.2 °C; Ki (D(2) dopamine receptor): 963 nM; deltaT (Mus musculus [15]): 0.5 °C; deltaT (Mus musculus [16]): 0.4 °C; half-life at 1 µM [17]: 5.53 min; deltaT (Mus musculus [18]): -1.3 °C |
| COc1ccccc1-c1c(=O)n(CCCCN2CCCC(c3c[nH]c4ccc(F)cc34)C2)c(=O)n2ccccc12 (configuration not stated) | 80 | 118 |  |
| COc1ccc2[nH]cc(C3CCCN(CCCCn4c(=O)c(-c5ccccc5OC)c5ccccn5c4=O)C3)c2c1 (configuration not stated) | 69 | 386 |  |
| O=c1c(-c2ccc(Cl)cc2)c2ccccn2c(=O)n1CCCCN1CCCC(c2c[nH]c3ccc(F)cc23)C1 (configuration not stated) | 155 | 86 |  |
| O=c1c(-c2ccccc2Cl)c2ccccn2c(=O)n1CCCCN1CCCC(c2c[nH]c3ccccc23)C1 (configuration not stated) | 50 | 103 |  |
| COc1ccccc1-c1c(=O)n(CCCCN2CCCC(c3c[nH]c4ccccc34)C2)c(=O)n2ccccc12 (configuration not stated) | 132 | 411 |  |
| COc1ccc2[nH]cc(C3CCCN(CCCCn4c(=O)c(-c5ccccc5F)c5ccccn5c4=O)C3)c2c1 (configuration not stated) | 130 | 1670 |  |
| COc1ccc(-c2c(=O)n(CCCCN3CCCC(c4c[nH]c5ccc(F)cc45)C3)c(=O)n3ccccc23)cc1 (configuration not stated) | 140 | 27 |  |
| O=c1c(-c2ccccc2F)c2ccccn2c(=O)n1CCCCN1CCCC(c2c[nH]c3ccc(F)cc23)C1 (configuration not stated) | 218 | 115 |  |
| Cc1ccccc1-c1c(=O)n(CCCCN2CCCC(c3c[nH]c4ccccc34)C2)c(=O)n2ccccc12 (configuration not stated) | 102 | 76 |  |
| Cc1ccc(-c2c(=O)n(CCCCN3CCCC(c4c[nH]c5ccc(F)cc45)C3)c(=O)n3ccccc23)cc1 (configuration not stated) | 136 | 135 |  |
| COc1ccc2[nH]cc(C3CCCN(CCCCn4c(=O)c(-c5ccccc5C)c5ccccn5c4=O)C3)c2c1 (configuration not stated) | 476 | 87 |  |
| O=c1c(-c2ccc(Cl)cc2)c2ccccn2c(=O)n1CCCCN1CCCC(c2c[nH]c3ccccc23)C1 (configuration not stated) | 294 | 82 |  |
| COc1ccc2[nH]cc(C3CCCN(CCCCn4c(=O)c(-c5ccc(F)cc5)c5ccccn5c4=O)C3)c2c1 (configuration not stated) | 281 | 192 |  |
| O=c1c(-c2ccccc2)c2ccccn2c(=O)n1CCCCN1CCCC(c2c[nH]c3ccc(F)cc23)C1 (configuration not stated) | 209 | 8 |  |
| COc1ccc2[nH]cc(C3CCCN(CCCCn4c(=O)c(-c5ccc(C)cc5)c5ccccn5c4=O)C3)c2c1 (configuration not stated) | 333 | 173 |  |
| O=c1c(-c2ccccc2F)c2ccccn2c(=O)n1CCCCN1CCCC(c2c[nH]c3ccccc23)C1 (configuration not stated) | 53 | 240 |  |
| COc1ccc(-c2c(=O)n(CCCCN3CCCC(c4c[nH]c5ccccc45)C3)c(=O)n3ccccc23)cc1 (configuration not stated) | 42 | 41 | deltaT (Mus musculus [3]): 0.3 °C; deltaT (Mus musculus [19]): -1.4 °C; Ki [4]: 1710 nM; Ki [5]: 21 nM; deltaT (Mus musculus [6]): -1.6 °C; deltaT (Mus musculus [7]): 0.5 °C; deltaT (Mus musculus [9]): 0 °C; Ki [10]: 1920 nM; deltaT (Mus musculus [11]): 0.3 °C; deltaT (Mus musculus [12]): 0.4 °C; deltaT (Mus musculus [20]): -0.7 °C; Ki (D(2) dopamine receptor): 1130 nM; deltaT (Mus musculus [15]): 0.3 °C; deltaT (Mus musculus [16]): 0.4 °C; half-life at 1 µM [17]: 7.4 min |
| COc1ccc2[nH]cc(C3CCCN(CCCCn4c(=O)c(-c5ccccc5)c5ccccn5c4=O)C3)c2c1 (configuration not stated) | 261 | 248 |  |
| Cc1ccccc1-c1c(=O)n(CCCCN2CCCC(c3c[nH]c4ccc(F)cc34)C2)c(=O)n2ccccc12 (configuration not stated) | 376 | 338 |  |
| Cc1ccc(-c2c(=O)n(CCCCN3CCCC(c4c[nH]c5ccccc45)C3)c(=O)n3ccccc23)cc1 (configuration not stated) | 63 | 207 |  |
| COc1ccc2[nH]cc(C3CCCN(CCCCn4c(=O)c(-c5ccc(Cl)cc5)c5ccccn5c4=O)C3)c2c1 (configuration not stated) | 257 | 490 |  |
